Experimental data reported in article PMC8669716 (ACS Pharmacology & Translational Science, 2021).
pEC50, pIC50: −log10 of the molar value.

Key:
[1] = target: T1, human recombinant LSD1 enzyme (Homo sapiens, UniProt O60341); test: LSD1 HTRF assay; type: biochemical
AML cell line TF-1a = test: AML cell viability; type: cell-based; details: for pEC50: TF-1a, read-out: EC50 viability, AML cell lines
SCLC patients = details: cited from earlier work
RR-AML patients = details: cited from earlier work
SCLC cell line NCI-H510A = test: SCLC cell viability; type: cell-based; details: Homo sapiens, 240 h, read-out: EC50 viability NCI-H510A
[2] = test system: GRP gene expression in NCI-H510A cells; test: GRP gene expression by qRT-PCR; type: cell-based; details: 6 days, 2000, 200, 20 and 2 nM
Method in brief: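 NCI-H510A SCLC cells (mycoplasma-free) seeded at 0.5 million per 5 mL complete RPMI-1640 (10% FBS, 2 mM l-glutamine). They were treated with test compound at 2000, 200, 20 and 2 nM for 6 days at 37 °C, 5% CO2. Pellets of 0.5 million cells were PBS-washed and stored at −80 °C, then total RNA was extracted for qRT-PCR of GRP; N = 1, n = 3.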

LSD1 in NCI-H510A cells = LSD1 in NCI-H510A cells (Homo sapiens, UniProt O60341); test: LSD1 target engagement; type: cell-based; details: 24 h, 2000, 200, 20 and 2 nM
[3] = target: T1, human recombinant LSD1 enzyme; details: incubation at 10-fold IC50, 100-fold dilution
[4] = target: INSM1/LSD1 interaction in NCI-H510A cells (Homo sapiens, UniProt O60341); test: INSM1/LSD1 interaction ELISA on NCI-H510A lysates; type: cell-based; details: 24 h, 2000, 200, 20 and 2 nM
[5] = Stability in aqueous buffer; type: physicochemical; details: aqueous buffer at 37 °C, LCMS, day 6
Method in brief: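 A 20 mM DMSO solution of test compound was diluted with PBS and held at 37 °C. Samples were analysed by LCMS at T = 0, 4 and 6 days, using one of three compound-specific HPLC method conditions.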

[6] = target: T2, human recombinant LSD2 enzyme (Homo sapiens, UniProt Q8NB78); test: LSD2 HTRF assay; type: biochemical; details: read-out: LSD2 inhibition
T2 sequence (Q8NB78 1-822): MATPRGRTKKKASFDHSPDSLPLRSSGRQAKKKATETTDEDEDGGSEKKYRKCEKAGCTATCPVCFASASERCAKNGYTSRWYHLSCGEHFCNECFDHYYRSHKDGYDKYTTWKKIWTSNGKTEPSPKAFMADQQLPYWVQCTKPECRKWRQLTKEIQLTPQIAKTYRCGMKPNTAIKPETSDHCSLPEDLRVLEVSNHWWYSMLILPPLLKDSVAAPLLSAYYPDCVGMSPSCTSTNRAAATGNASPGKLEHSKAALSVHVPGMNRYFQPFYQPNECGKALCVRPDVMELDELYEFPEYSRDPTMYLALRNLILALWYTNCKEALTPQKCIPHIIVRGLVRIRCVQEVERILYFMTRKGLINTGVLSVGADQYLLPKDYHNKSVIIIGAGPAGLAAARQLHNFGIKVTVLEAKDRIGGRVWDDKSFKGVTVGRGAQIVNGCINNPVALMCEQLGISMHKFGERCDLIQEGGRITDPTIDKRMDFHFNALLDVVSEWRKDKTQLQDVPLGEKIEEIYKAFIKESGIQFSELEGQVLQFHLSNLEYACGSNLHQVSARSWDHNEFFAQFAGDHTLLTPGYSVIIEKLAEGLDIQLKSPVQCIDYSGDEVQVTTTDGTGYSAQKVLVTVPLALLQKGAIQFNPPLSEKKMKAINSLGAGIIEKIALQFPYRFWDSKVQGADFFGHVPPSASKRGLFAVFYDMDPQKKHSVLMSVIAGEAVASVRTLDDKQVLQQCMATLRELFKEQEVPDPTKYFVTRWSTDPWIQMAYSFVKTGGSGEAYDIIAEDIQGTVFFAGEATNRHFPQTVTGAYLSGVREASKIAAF

[7] = target: T1, human recombinant LSD1 enzyme; test: LSD1 peroxidase; type: biochemical
[8] = target: recombinant LSD1 / GFI1B SNAG domain peptide interaction (Homo sapiens, UniProt O60341); test: GFI1B-peptide/LSD1 interaction assay; type: binding; details: 2 μM, 200 nM, 20 nM and 2 nM
[9] = test system: CD11b induction in THP-1 cells; test: AML differentiation: CD11b by flow cytometry; type: cell-based; details: THP-1, 0.02 to 2000 nM, 96 h
LSD1 in MV(4;11) cells = LSD1 in MV(4;11) cells (Homo sapiens, UniProt O60341); test: LSD1 target engagement; type: cell-based; details: 24 h, 2000, 200, 20 and 2 nM
[10] = cited from earlier work

With O=C(O)c1ccc(CN2CCC(CN[C@@H]3C[C@H]3c3ccccc3)CC2)cc1 [GSK-2879552] as the compound, how does the “fold less active than iadademstat in the LSD1 HTRF assay” value [1] read?
Its value is 491 fold.

What about the “fold less active than iadademstat in the (TF-1a) AML viability assays” value (AML cell line TF-1a) of the same compound?
The value was 849 fold.

And the G3/4 encephalopathy (SCLC patients)?
Its G3/4 encephalopathy is 10%.

With N[C@H]1CC[C@H](N[C@@H]2C[C@H]2c2ccccc2)CC1 [iadademstat] as the compound, how does the safety and tolerability (RR-AML patients) read?
Its safety and tolerability is “safe and well-tolerated”.

What about the pEC50 (SCLC cell line NCI-H510A) of the same compound?
The pEC50 was 9.80.

And the “effect on GRP expression” value [2]?
The value was “most potently inhibits the expression of the neuroendocrine biomarker (including at 2 nM)”.

Which “LSD1 TE” value (LSD1 in NCI-H510A cells) does the source give for C/C(=N\NC(=O)c1cccc(S(=O)(=O)N2CCN(C)CC2)c1)c1cc(Cl)ccc1O [seclidemstat] here?
Its value is “did not show any significant LSD1 TE at the concentrations tested”.

What about the “recovery of LSD1 activity upon jump dilution” value [3] of the same compound?
Its value is 62%.

And the pIC50 ([1]; LSD1 IC50, HTRF assay)?
The pIC50 was 5.89.

And the “disruption of LSD1/INSM1 PPI” value [4]?
The value was “totally inactive”.

And the “T = 6 days purity (parent compound remaining)” value [5]?
The value was 72%.

What about the pEC50 (SCLC cell line NCI-H510A) of the same compound?
Its pEC50 is 6.73.

What about the inhibition at 10 µM [6] of the same compound?
Its inhibition at 10 µM is less than 50%.

And the pIC50 [7]?
The pIC50 was 5.62.

What about the “disruption of LSD1/GFI1B interaction” value [8] of the same compound?
Its value is “does not disrupt the LSD1/GFI1B interaction”.

And the “effect on GRP expression” value [2]?
The value was “does not impact GRP expression”.

And the “induction of CD11b marker” value [9]?
Its value is “does not induce the CD11b marker”.

For c1ccc([C@@H]2C[C@H]2NC2CCNCC2)cc1 [OG-668], which “LSD1 TE” value (LSD1 in MV(4;11) cells) is on record?
Its value is “high LSD1 TE at all concentrations tested”.

And the “disruption of LSD1/INSM1 PPI” value [4]?
Its value is “reduction of the LSD1/INSM1 interaction at all four concentrations”.

And the pEC50 (SCLC cell line NCI-H510A)?
The pEC50 was 8.93.

What about the “disruption of LSD1/GFI1B interaction” value [8] of the same compound?
The value was “shows reduction of the LSD1/GFI1B interaction in the 2 μM to 2 nM range”.

What about the “effect on GRP expression” value [2] of the same compound?
The value was “reduce GRP expression at all concentrations”.

Which “fold less active than iadademstat in the LSD1 HTRF assay” value [1] does the source give for CN1CCN(C(=O)[C@H](CCCN[C@@H]2C[C@H]2c2ccc(F)cc2)NC(=O)c2ccc(-n3ccnn3)cc2)CC1 [bomedemstat] here?
The value was 174 fold.

What about the “fold less active than iadademstat in the (TF-1a) AML viability assays” value (AML cell line TF-1a) of the same compound?
The value was 345 fold.

With NNCCc1ccccc1 [phenelzine] as the compound, how does the pEC50 (AML cell line TF-1a) read?
Its pEC50 is less than 5.70.

And the “T = 6 days purity (parent compound remaining)” value [5]?
The value was 4%.

What about the pEC50 (SCLC cell line NCI-H510A) of the same compound?
Its pEC50 is less than 5.70.

With C#CCN(C)Cc1ccccc1 [pargyline] as the compound, how does the pEC50 (AML cell line TF-1a) read?
Its pEC50 is less than 5.70.

What about the pEC50 (SCLC cell line NCI-H510A) of the same compound?
The pEC50 was less than 5.70.

Which half-life ([10]; humans) does the source give for COc1ccc(-c2c(-c3ccc(C#N)c(F)c3)nc(N3CCC(N)CC3)n(C)c2=O)cc1F [pulrodemstat] here?
Its half-life is “≈ 70 h”.

And the adverse events reported ([10]; monotherapy)?
Its adverse events reported is “Thrombocytopenia and neutropenia events”.

What about the pEC50 (SCLC cell line NCI-H510A) of the same compound?
The pEC50 was 8.75.
